The target in series [1] is T1, C3b (Homo sapiens, UniProt P01024). The series is classed as binding. The following applies: read-out: KD for C3b, conventional SPR, C5; 1:1 Langmuir kinetic model. An outline of the steps:
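Biotinylated C3b was captured on a NeutrAvidin-coupled sensor chip (6,560 RU surface for C5). Native C5 in HBST ran as a two-fold concentration series: 2 min injection, 3 min dissociation, 30 μl min−1, no regeneration. KD came from a 1:1 Langmuir kinetic fit of reference-corrected sensorgrams.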

The next series concerns the target C5/C3b interaction (Homo sapiens, UniProt P01024). The experiment in a line: LE-SPR competition assay B23-C5/C3b. It is filed as binding. The procedure, abridged: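 B23-C5 (250 nM) was co-injected over oriented biotin-C3b (4,460 RU) with competitor: unlabelled C5 (250 nM), TRX-4W9A (12 μM) or compstatin peptide (65 μM) in HBS-T. Runs with small molecules used buffer with 5% (v/v) DMSO. A parallel competitor-only injection served for epigram calculation. Residual binding was the mean eRU over 10 s before injection stop, relative to B23-C5 alone or DMSO vehicle. Each run was done 2–4 times.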

For series [2], the target named is T1, C3b. The experiment in a line: Label-enhanced SPR. The following applies: read-out: KD for C3b, LE-SPR, B23-C5; 1:1 Langmuir kinetic model. The series is classed as binding. The procedure, abridged:
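C5 was dialysed into PBS pH 7.4 (2 h, RT), labelled 1 h in the dark with 5-fold molar excess NHS-B23 dye, then dialysed into HBS overnight at 4°C. A two-fold concentration series ran over oriented biotin-C3b (5,160 RU) at 10 μl min−1 with 1 min association and 1 min dissociation. An unlabelled injection at the top concentration weighted dip width and position to give epigrams (eRU). KD from a 1:1 Langmuir kinetic fit.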

Series [3] relates to C3b deposition (classical pathway). Description: CP ELISA, C3b deposition. The series is classed as biochemical, human. Conditions: concentrations up to 625 μM, 1% (v/v) serum. An outline of the steps: (§1)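 Wells coated overnight with 3 μg ml−1 human IgM in carbonate pH 9.6, then blocked with BSA/Tween-20 in PBS. Test compound (250 μM single concentration, or series up to 625 μM; 2.5% DMSO) is added to 1% (v/v) normal human serum in HEPES pH 7.3, gelatin, NaCl, 2 mM CaCl2, 0.5 mM MgCl2. Incubated 1 h at 37°C. Detection: anti-C3b WM1 or anti-C4b C4-1 (1/300). Normalised to mean vehicle as 100%.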

For the next series, the target named is compstatin/C3b binding (Homo sapiens, UniProt P01024). The experiment in a line: LE-SPR competition assay B23-TRX-4W9A. Conditions: 500 μM compound, 500 nM B23-TRX-4W9A vs 5% DMSO. The procedure, abridged:
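B23-labelled TRX-4W9A (500 nM) was co-injected with 500 μM test compound, 5% (v/v) DMSO vehicle, or 65 μM compstatin peptide (positive control) over oriented biotin-C3b (3,800 and 3,100 RU surfaces). Running buffer contained 5% DMSO, and competitor-only injections served for epigram calculation. Residual binding was the mean eRU over 10 s before injection stop, relative to DMSO control. Each compound was tested on at least two independent C3b surfaces.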

Series [4] relates to C5a production (C5 cleavage). Description: C5a capture ELISA of CP ELISA reactions. Conditions: fixed 500 μM cmp-5, serum 0–4% (v/v); DMSO control 1.55% (v/v). It is filed as biochemical, human. An outline of the steps:
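Completed CP ELISA reactions (IgM-coated plates, CP buffer, 1 h at 37°C; fixed 500 μM test compound or DMSO vehicle, serum 0–4% (v/v)) were diluted 2-fold onto plates coated overnight at room temperature with 1 μg ml−1 anti-C5a neoepitope mAb. Incubation 1 h at RT with rocking. Detection used rabbit anti-human C5a (1/200, 1 h RT), then goat anti-rabbit-HRP (1/5000, 1 h) and TMB, read at 450 nm. Signals normalised to the mean vehicle control as 100%.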

Series [5] has as its system classical pathway (CP) complement activation, MAC deposition. The experiment in a line: CP-specific complement ELISA, MAC deposition. The series is classed as biochemical, human. An outline of the steps: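 Plates carry 3 μg ml−1 human IgM, blocked with BSA/Tween-20. Test compound (250 μM, or 0–625 μM series; 2.5% DMSO) is mixed with 1% normal human serum in HEPES pH 7.3 buffer with 2 mM CaCl2, 0.5 mM MgCl2 and gelatin. Serum-titration arm: fixed 500 μM compound or DMSO vehicle, serum 0–4% (v/v). Incubated 1 h at 37°C. Read-out: anti-MAC aE11 (1/300). Normalised to vehicle mean as 100%.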
On the technique in general: An ELISA detects its analyte on a solid surface through an enzyme-linked reagent.

The subject of series [6] is alternative pathway (AP) complement activation, MAC deposition. Description: AP-specific complement ELISA, MAC deposition. The series is classed as biochemical, human. Conditions: 250 μM, 20% (v/v) serum. An outline of the steps:
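Wells coated overnight with 25 μg ml−1 Salmonella typhosa LPS in 100 mM carbonate pH 9.6, then blocked 1 h at 37°C with PBS/1% BSA/0.05% Tween-20. Test compound (250 μM final, 2.5% DMSO) is mixed with 20% (v/v) normal human serum in HEPES pH 7.5, gelatin, NaCl, 5 mM MgCl2, 5 mM EGTA. Incubated 1 h at 37°C. MAC detected with anti-C5b-9 aE11 (1/300). Signal expressed against mean vehicle as 100%.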

The nature of series [7]: Compound solubility in CP ELISA assay buffer. Conditions: aqueous buffer. It is filed as physicochemical.
Series [8] concerns C4b deposition (classical pathway). Description: CP ELISA, C4b deposition. It is filed as biochemical, human. Conditions: concentrations up to 625 μM, 1% (v/v) serum. An outline of the steps:
as §1

Series [9] deals with T2, site-specifically biotinylated C3b (human, UniProt P01024 23-667; P01024 749-1663, site-specifically biotinylated with EZ-link Maleimide-PEG2-biotin). The experiment in a line: AlphaScreen or HTRF. For orientation: Bead proximity is the source of the signal in Alpha formats.
The target of series [10] is T2, site-specifically biotinylated C3b. The experiment in a line: SPR. On the technique in general: In SPR one partner is held on a chip, and binding of the other changes the refractive index at the surface.
Series [11] has the same target. The experiment in a line: SPR. The source holds these as a separate data set.
Series [12] shares this target. The experiment in a line: SPR. This is another data set of the same source.

In brackets after ≈: the same amount, converted by molar mass. Entries after “also recorded” stand apart in the source; their conditions may differ. Where two headings read alike, the source gives them in different places.

One may read the Kd as the equilibrium constant for the complex coming apart. As a reminder, the solubility is the dissolved amount per volume that the medium holds. Low values mean little dissolved substance, high ones much dissolved substance.

For the molecule “C5: complement component C5, purified protein (Complement Technologies)”, the Kd in the series with C3b [1] worked out at 350 nM. Further, the “effect on B23-C5/C3b LE-SPR signal, protein/peptide competitors” value in the series with C5/C3b interaction (250 nM B23-C5, 250 nM unlabeled C5, 12 μM TRX-4W9A or 65 μM compstatin peptide) is recorded as “reduces the B23-C5 specific LE-SPR signal”. Besides, the “reduction of specific binding of B23-C5 to C3b” value in the series with C5/C3b interaction (250 nM B23-C5, competitor 250 nM unlabeled C5 or 12 μM TRX-4W9A, HBS-T) is given as ~50%.
For B23-C5: C5 labeled with NHS-B23 dye, the Kd with C3b [2] came to 3200 nM.
For the molecule `Cc1ccnn1-c1cccc(NC(=O)CC2OC(=O)c3ccccc32)c1` (stereo not shown) [cmp-5, N-(3-(5-methyl-1H-pyrazol-1-yl)phenyl)-2-(3-oxo-1,3-dihydroisobenzofuran-1-yl)acetamide], the “effect on C3b deposition, CP ELISA” value in series [3] is on record as “no effect”. Further, the “effect on B23-TRX-4W9A-specific LE-SPR signal (C3b binding)” value on compstatin/C3b binding is recorded as “reduction of specific C3b-binding; also recorded: modest ability to compete”. Further, the “EC50 of serum, C5a production” value in [4] is given as 2.04 % (v/v). Besides, the “inhibition of MAC deposition in CP ELISA” value in series [5] (250 μM, 1% (v/v) serum) is listed as “significant inhibition”. Further, the “MAC deposition relative to control response (CP ELISA)” value in [5] (250 μM, 1% (v/v) serum, n=13) is 59 ± 2.4%. Moreover, the “EC50 of serum, MAC deposition” value in series [5] (fixed 500 μM cmp-5, serum 0–4% (v/v), DMSO control 0.88% (v/v)) is recorded as 1.43 % (v/v). In addition, the “inhibition of the AP (MAC deposition)” value in series [6] is on record as “significant inhibition”. Also, the “MAC deposition relative to control response (AP ELISA)” value in series [6] (n=5) is listed as 73 ± 4.6%. Also, the solubility in series [7] was ~600 µM (≈ 208 µg/mL). In series [8], the “effect on C4b deposition, CP ELISA” value is recorded as “no effect”. Besides, the “effect on B23-C5/C3b interaction, small molecules” value at C5/C3b interaction (500 μM compound, 250 nM B23-C5 vs 5% DMSO vehicle) was “did not affect; also recorded: failed to perturb”.

B1: untagged Ba(1–3) (domain or fragment, human, UniProt P00751 35-220, looked up)
chain: GSCSLEGVEIKGGSFRLLQEGQALEYVCPSGFYPYPVQTRTCRSTGSWSTLKTQDQKTVRKAECRAIHCPRPHDFENGEYWPRSPYYNVSDEISFHCYDGYTLRGSANRTCQVNGRWSGQTAICDNGAGYCSNPGIPIGTRKVGSQYRLEDSVTYHCSRGLTLRGSQRRTCQEGGSWSGTEPSCQD
On to B1, for which binding in series [9] was characterised by a dissociation constant (Kd) of 4700 nM.
As for ENLYFQGGSGSGSGICVWQDWGAHRCT (designed binder) [thioredoxin-compstatin fusion protein (TRX-4W9A)], the Kd in series [10] turned out to be 770 nM.
Turning to ENLYFQGGSGSGSGICVWQDWGAHRCT (designed binder, labeled with the dye reagent Episentec NHS-B23 (5-fold molar excess)) [B23 dye-labeled TRX-4W9A], the Kd in series [11] came out at 560 nM; in series [12] it was 790 nM.

For the origin of these results see publication PMC5417336 (Journal of immunology (Baltimore, Md. : 1950), 2017).
